Screens: PubChem BioAssay, several laboratories
STAT1 act: STAT1 signaling activators, primary screen, cell-based, HTS, luciferase reporter; NIH 3T3 STAT1-luciferase reporter, IFN-gamma, luminescence; 100% = IFN-gamma alone, no compound; activation (% of control), % at 5.5 µM; 2.6% of 200,000 active; AID 932, 2007;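 active means activation above the screen-wide mean activation plus 3 SD, cut at about 130% in these data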;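 further: raw ratio to IFN-gamma control signal so 100% means no change and 0% no light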
Mdm2 ligase inh: MDM2-luciferase reporter signal enhancers, primary screen, MDM2 E3 ligase inhibitor project, cell-based, luminescence, 1536-well | E3 ubiquitin-protein ligase Mdm2 (Homo sapiens), Q00987 | cell-based MDM2 ubiquitination luciferase reporter, 2 h; 0 = plate control, 100 = twice control, blank-subtracted | 0.11% of 210,000 active | signal enhancement, % at 5 µM;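 active means signal enhancement of 30% or more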;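 further: luminescence tracks abundance of the self-degrading MDM2-luciferase fusion protein; higher signal means inhibition of MDM2 E3 ligase activity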
Target sequence (Q00987 whole entry, looked up, the tested form may be a part): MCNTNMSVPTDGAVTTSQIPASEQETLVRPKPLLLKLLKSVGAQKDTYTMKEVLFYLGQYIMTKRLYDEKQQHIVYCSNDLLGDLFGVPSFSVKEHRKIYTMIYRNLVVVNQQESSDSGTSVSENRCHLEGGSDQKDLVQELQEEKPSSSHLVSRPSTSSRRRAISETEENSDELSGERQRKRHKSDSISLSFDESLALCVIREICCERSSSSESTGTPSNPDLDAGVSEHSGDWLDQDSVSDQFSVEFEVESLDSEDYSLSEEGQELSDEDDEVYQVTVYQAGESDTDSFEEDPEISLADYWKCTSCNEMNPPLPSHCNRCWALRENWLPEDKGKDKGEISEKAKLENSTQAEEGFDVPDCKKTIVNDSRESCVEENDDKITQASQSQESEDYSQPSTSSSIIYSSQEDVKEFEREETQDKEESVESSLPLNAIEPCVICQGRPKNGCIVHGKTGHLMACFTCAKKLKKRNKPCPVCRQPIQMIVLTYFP
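Assay system: stable mammalian line carrying autodegrading MDM2–luciferase fusion reporter; amount: 2000 cells seeded into each well; buffer or medium: DMEM; benchmarks: plate control and blank wells; signal: luciferase luminescence; timing: 2 h compound exposure at 37 °C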
APP 5'UTR act: activators of APP 5'UTR luciferase reporter, primary screen, SH-SY5Y cells; SH-SY5Y APP 5'UTR luciferase reporter, luminescence; zero percent = DMSO vehicle wells; activation, % at 2 µM; 1% of 190,000 active;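 active means activation above a set limit, based on mean plus 3 SD of controls, cut at about 140% in these data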
AHR act: AHR activators, primary screen, cell-based, luminescence, luciferase reporter, human | Aryl hydrocarbon receptor (Homo sapiens), P35869 | AHR-responsive luciferase reporter cells | activation, % at 5 µM | 2.5% of 320,000 active | AID 2796, 2010; in the data active means activation above about 47%;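 further: 0% = vehicle wells and 100% = reference agonist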
PERK inh: block of dimerizer-induced PERK translation repression, primary screen, PERK inhibitor project, CHO PERK-DD cells, SEAP luminescence, HTS. Eukaryotic translation initiation factor 2-alpha kinase 3 (Homo sapiens), Q9NZJ5. CHO PERK-DD fusion, SEAP luminescence translation reporter. inhibition, % at 5.6 µM. 0.17% of 220,000 active. AID 1416, 2008;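 active means inhibition above the mean inhibition of all tested compounds plus 3 SD, set separately per screening campaign, cut at about 2.9% in these data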;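 further: PERK kinase domain activated by AP20187 dimerizer at 100 nM; 0% = DMSO with dimerizer and 100% = rapamycin at 8.4 µM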
NF-kB neuron act: activators of NF-kB expression in neurons, primary screen, cell-based, HTS | human neuronal cells, NF-kB reporter expression; active compounds read high | fold change at 12.5 µM | AID 1239, 2008 | 1.6% of 190,000 active; in the data active means fold change above about 3.3
AHR act confirm: AHR activators, confirmation, cell-based, luminescence, luciferase reporter, human | shares compounds with AHR act | 87% of 2,300 active | human cells, AHR-responsive luciferase reporter | activation, % at 9 µM; in the data active means activation above about 49%;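 further: HepG2 hepatoma cells carrying a DRE-driven firefly luciferase reporter; 0% = vehicle wells and 100% = reference agonist wells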
PXR act counter: human PXR activators, counter-screen for AHR activator project, cell-based, luciferase luminescence; activation, % at 11.6 µM; cell-based PXR reporter; AID 434939, 2010; shares compounds with AHR act; 88% of 2,300 active; in the data active means activation above about 11%;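 further: human hepatoma DPX-2 cells expressing full-length human PXR; 0% = DMSO and 100% = reference agonist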
An asterisk follows results filed as active; nt = no result given. Most compounds without a hit are left out; they make up all but 4.5% or so of the library.

SMILES	STAT1 act	Mdm2 ligase inh	APP 5'UTR act	AHR act	PERK inh	NF-kB neuron act	AHR act confirm	PXR act counter
Cc1c(Cl)cccc1NC(=O)CNC(=O)C1CCN(C(=O)Nc2ccccc2)CC1	nt	nt	nt	1	nt	nt	nt	nt
Clc1cc(Cl)c2nc(N3CCCC3)sc2c1	126	nt	28	88*	0	nt	95*	28*
O=C(Nc1cccc(-c2cnc3ccccc3n2)c1)c1ccccc1	114	-29	9	10	1	1.1	nt	nt
C=C(C)c1cccc(C(C)(C)NC(=O)Nc2ccc(Cl)cn2)c1	91	-9	1	91*	1	1	95*	73*
C=CCc1cccc(CNn2cnnc2)c1O	nt	nt	nt	1	nt	nt	nt	nt
CCN1CCN(c2ncnc3sc(C(=O)Nc4ccccc4F)c(C)c23)CC1	100	-5	20	128*	-1	1.3	75*	23*
Cc1ccc2nc(Nc3nc(C)cc(C(F)(F)F)n3)nc(C)c2c1	104	-17	6	98*	-1	1.3	95*	131*
CNC(=O)c1[nH]cnc1C(=O)Nc1cccc(C)c1	nt	nt	nt	101*	nt	nt	133*	24*
CCOC(=O)[C@H]1[C@H]2COc3ccccc3[C@@H]2N2C(=O)[C@@H](CO)NC(=O)[C@@]12C	nt	nt	nt	-2	nt	nt	nt	nt
O=C1CN(C(=O)CNCc2ccccc2Cl)c2ccccc2N1	nt	-8	nt	88*	0	nt	61*	39*
CCC(C)(C)C1CCc2[nH]nc(C(=O)O)c2C1 (stereo unspecified)	nt	nt	nt	1	nt	nt	nt	nt
COc1ccc2nc(NNC(=O)C3COc4ccccc4O3)sc2c1 (stereo unspecified)	100	nt	-6	117*	2	1	76*	30*
COc1cc2ccccc2cc1C(=O)Nc1ccc(C)cc1	nt	nt	nt	83*	nt	nt	92*	nt
CC1CCN(c2ccc(NC(=S)NC(=O)c3ccc(-c4cccc([N+](=O)[O-])c4)o3)cc2)CC1	103	-8	-6	82*	1	1.1	27	15*
COc1ccc(NC(=O)O/N=C/c2ccc(Br)cc2)cc1	nt	nt	nt	4	nt	nt	nt	nt
N#CC(C#N)=C1C=CC=CN1/C(=C\c1ccco1)C(=O)c1ccc(Cl)cc1	120	-30	-96	178*	0	1.3	133*	51*
CCCC1=[N+](CC(=O)c2ccc(C)cc2)CCn2cccc21	95	-13	21	82*	-1	1.1	112*	22*
Cc1ccc(/C=C/C(=O)OC(C)C(=O)NC2CCCCC2C)o1 (stereo unspecified)	nt	nt	nt	3	nt	nt	nt	nt
Cc1csc(NC(=O)c2ccc(Cl)nc2)n1	nt	nt	nt	21	nt	nt	nt	nt
Cn1c(CNC(=O)c2ccc3c(c2)OCO3)nnc1SCC(=O)Nc1ccc(F)cc1	nt	nt	nt	0	nt	nt	nt	nt
COc1cccc(C=Nc2ccccc2C(=O)Nc2nccs2)c1OC	103	-9	29	-1	0	1.4	nt	nt
COc1ccccc1OCCNC(=O)CSC(=S)N1CCCC1	nt	nt	nt	5	nt	nt	nt	nt
COc1ccc(-c2nc(-c3ccccc3)ncc2S(C)(=O)=O)cc1	102	-17	1	2	1	1	nt	nt
Cc1ccc2c(c1)N(CC(=O)NC1CCCCCC1)C(=O)c1cccnc1O2	nt	nt	nt	0	nt	nt	nt	nt
Nc1ccc(-c2nc3c(ccc4ccccc43)[nH]2)cc1	nt	nt	nt	83*	nt	nt	60*	10
